Several values for one entry are separate records, joined by “and”; a condition that tells them apart may be missing. Equal values may be shown once. Values belong to the compound of their own block, whether it stands above or below them.
Experiments:
[1] = system: aldehyde dehydrogenase (Saccharomyces cerevisiae); assay: In vitro inhibition of yeast aldehyde dehydrogenase is evaluated by the formation of NADH
[2] = system: aldehyde dehydrogenase (Saccharomyces cerevisiae); assay: In vitro inhibition of yeast aldehyde dehydrogenase; parameters: concentration or dose not given beside the values; settings: concentration not given here
[3] = target: T1, Aldehyde dehydrogenase, mitochondrial (Rattus norvegicus) (UniProt P11884); assay: Percent inhibition of class II aldehyde dehydrogenase in vitro in intact rat liver mitochondria; settings: concentration not given here
T1 sequence (whole entry): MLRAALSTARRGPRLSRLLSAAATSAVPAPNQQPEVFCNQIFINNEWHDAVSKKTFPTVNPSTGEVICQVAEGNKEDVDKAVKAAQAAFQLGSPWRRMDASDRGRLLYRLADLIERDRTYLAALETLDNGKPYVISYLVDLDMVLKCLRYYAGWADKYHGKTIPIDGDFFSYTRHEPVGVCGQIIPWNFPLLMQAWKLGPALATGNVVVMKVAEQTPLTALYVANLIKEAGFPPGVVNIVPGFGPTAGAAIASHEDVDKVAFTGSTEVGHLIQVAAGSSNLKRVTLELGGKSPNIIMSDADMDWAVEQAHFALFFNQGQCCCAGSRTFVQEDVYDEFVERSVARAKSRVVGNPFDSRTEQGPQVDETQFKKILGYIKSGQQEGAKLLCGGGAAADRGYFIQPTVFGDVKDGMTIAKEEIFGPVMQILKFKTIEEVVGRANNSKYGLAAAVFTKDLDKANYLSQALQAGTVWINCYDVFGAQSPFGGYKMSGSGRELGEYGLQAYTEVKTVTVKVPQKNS
Method in brief: (§1)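 Mitochondria from overnight-fasted male rats (200–250 g). Preincubated 5 min at 37 °C, then acetaldehyde (200 nmol) added for 5 min. Quenched with cold HClO4; acetaldehyde loss read by head-space GC; Lowry protein.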

[4] = target: T1, Aldehyde dehydrogenase, mitochondrial (Rattus norvegicus); assay: Inhibition of class II aldehyde dehydrogenase in vitro in osmotically disrupted rat liver mitochondria assayed by nmol of acetaldehyde oxidized/min.mg of protein
Method in brief: (§2)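 Liver mitochondria from overnight-fasted male rats (200–250 g), osmotically disrupted by leaving sucrose out of the medium. Preincubated 5 min at 37 °C, then acetaldehyde (200 nmol) added for 5 min. HClO4 quench; head-space GC; Lowry protein.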

[5] = target: T1, Aldehyde dehydrogenase, mitochondrial (Rattus norvegicus); assay: Inhibition of class II aldehyde dehydrogenase in vitro in intact rat liver mitochondria assayed by nmol of acetaldehyde oxidized/min.mg of protein
Method in brief: as §1

[6] = target: T1, Aldehyde dehydrogenase, mitochondrial (Rattus norvegicus); assay: Percent inhibition of class II aldehyde dehydrogenase in vitro in osmotically disrupted rat liver mitochondria; settings: concentration not given here
Method in brief: as §2

Saccharomyces cerevisiae [7] = assay: Inhibition of yeast […] is evaluated by formation by NADH in vitro at 10 uM concentration of compound
Method in brief: (§3)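 Commercial yeast AlDH (0.074 IU) was preincubated 10 min at 0 °C with test agent added in acetone, in 100 mM potassium phosphate pH 7.4 containing 1.0 mM NAD+. Concentration is the final level in this primary mix. A 20-µL aliquot went into 0.5 mM NAD+, 1.0 mM EDTA, 30% glycerol, 80 mM potassium phosphate pH 8.0; reaction started with benzaldehyde (0.6 µmol); NADH read at 340 nm.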

Saccharomyces cerevisiae [8] = assay: In vitro inhibition of yeast […] is evaluated by the formation of NADH at 100 uM concentration of compound
Method in brief: as §3

Saccharomyces cerevisiae [9] = assay: In vitro inhibition of yeast […] at 100 uM concentration of compound
Saccharomyces cerevisiae [10] = assay: In vitro inhibition of yeast aldehyde dehydrogenase at 100 uM concentration of compound
Method in brief: as §3

Saccharomyces cerevisiae [11] = assay: In vitro inhibition of yeast […] at 1 uM concentration of compound
Saccharomyces cerevisiae [12] = assay: Inhibition of yeast aldehyde dehydrogenase is evaluated by formation by NADH in vitro at 10 uM concentration of compound
Method in brief: as §3

ALDH activity (NADH formation rate) [1]: 0 nM/min | inhibition [2]: 100%
SMILES: CCCNC(=O)N(CC(C)C)S(=O)(=O)c1ccc(Cl)cc1

ALDH activity (NADH formation rate) [1]: 0 nM/min | inhibition [2]: 100%
SMILES: CCCCN(C(=O)NCCC)S(=O)(=O)c1ccc(Cl)cc1

ALDH activity (NADH formation rate) [1]: 1.4 nM/min | inhibition [2]: 98.6%
SMILES: CCCNC(=O)N(CC)S(=O)(=O)c1ccc(Cl)cc1

ALDH activity (NADH formation rate) [1]: 1.3 nM/min | inhibition [2]: 91.1%
SMILES: CCCNC(=O)N(CCC)S(=O)(=O)c1ccc(Cl)cc1

ALDH activity (NADH formation rate) [1]: 0.6 nM/min | inhibition [3]: 48.9% | AIDH activity [4]: 19 nM/min | AIDH activity [5]: 13.4 nM/min | inhibition [2]: 99.6% | inhibition [6]: 73.7%
SMILES: CCCNC(=O)N(C)S(=O)(=O)c1ccc(Cl)cc1

More lines, now with the values behind:

SMILES: CCCNC(=O)N(C(C)C)S(=O)(=O)c1ccc(Cl)cc1
ALDH activity (NADH formation rate) [1]: 0 nM/min | inhibition [2]: 100%

SMILES: CCCOC(=O)N(CC)S(=O)(=O)c1ccc(Cl)cc1
ALDH activity (NADH formation rate) [1]: 14.6 nM/min | inhibition [2]: 1.4%

SMILES: CCCNC(=O)NS(=O)(=O)c1ccc(Cl)cc1
inhibition [3]: 0% | AlDH activity [4]: 73.8 nmol/min/mg | AIDH activity [5]: 28.3 nM/min | inhibition [6]: 0%

SMILES: O=C=NC1CCCCC1
AIDH activity (Saccharomyces cerevisiae [7]): 12.4 nM/min | AIDH activity (Saccharomyces cerevisiae [8]): 0 nM/min | inhibition (Saccharomyces cerevisiae [9]): 96.5% | inhibition (Saccharomyces cerevisiae [10]): 100% | inhibition (Saccharomyces cerevisiae [11]): 12.1% | AIDH activity (Saccharomyces cerevisiae [12]): 0.5 nM/min

SMILES: CCCNC(=O)N(C(C)(C)C)S(=O)(=O)c1ccc(Cl)cc1
ALDH activity (NADH formation rate) [1]: 0 nM/min | inhibition [2]: 100%

SMILES: CCN(C(=O)NC(C)(C)C)S(=O)(=O)c1ccc(Cl)cc1
ALDH activity (NADH formation rate) [1]: 2.7 nM/min | inhibition [2]: 97.3%

SMILES: CCCN=C=O
AIDH activity (Saccharomyces cerevisiae [8]): 0 nM/min | inhibition (Saccharomyces cerevisiae [9]): 100% and 98.5% | inhibition (Saccharomyces cerevisiae [11]): 8.8%

SMILES: CCCN(C)C(=O)NS(=O)(=O)c1ccc(Cl)cc1
ALDH activity (NADH formation rate) [1]: 15 nM/min | inhibition [2]: 0%

SMILES: CCCCN=C=O
AIDH activity (Saccharomyces cerevisiae [7]): 11.2 nM/min | AIDH activity (Saccharomyces cerevisiae [8]): 0 nM/min | inhibition (Saccharomyces cerevisiae [9]): 98.9% | inhibition (Saccharomyces cerevisiae [10]): 100% | inhibition (Saccharomyces cerevisiae [11]): 20.8% | AIDH activity (Saccharomyces cerevisiae [12]): 0.2 nM/min

SMILES: CCCNC(=O)N(CC(C)(C)C)S(=O)(=O)c1ccc(Cl)cc1
ALDH activity (NADH formation rate) [1]: 0 nM/min | inhibition [2]: 100%

Source: ChEMBL document CHEMBL1124498
